Experimental data from ChEMBL document CHEMBL1147039, “Disrupting antibiotic resistance propagation by inhibiting the conjugative DNA relaxase” (Proc Natl Acad Sci U S A, 2007).
Active and inactive are the calls of the source. The rule behind the calls is not given here.

B1: Type IV secretion-like conjugative transfer relaxase protein TraI (Escherichia coli (strain SMS-3-5 / SECEC)), B1LRJ1 Y16F (protein)
chain: MMSIAQVRSAGSAGNFYTDKDNYYVLGSMGERWAGRGAEQLGLQGSVDKDVFTRLLEGRLPDGADLSRMQDGSNKHRPGYDLTFSAPKSVSMMAMLGGDKRLIDAHNQAVDFAVRQVEALASTRVMTDGQSETVLTGNLVMALFNHDTSRDQEPQLHTHAVVANVTQHNGEWKTLSSDKVGKTGFIENVYANQIAFGRLYREKLKEQVEALGYETEVVGKHGMWEMPGVPVEAFSGRSQTIREAVGEDASLKSRDVAALDTRKSKQHVDPEIKMTEWMQTLKETGFDIRAYRDAAEQRAYTRTQTPGPASQDGPDVQQAVTQAIAGLSERKVQFTYTDVLARTVGILPPEAGVIERARAGIDEAISREQLIPLDREKGLFTSGIHVLDELSVRALSRDIMKQNRVTVHPEKSVPRTAGYSDAVSVLAQDRPSLAIVSGQGGAAGQRERVAELVMMAREQGREVQIIAADRRSQMNLKQDERLSGELITGRRQLLEGMAFTPGSTVIVDQGEKLSLKETLTLLDGAARHNVQVLITDSGQRTGTGSALMAMKDAGVNTYRWQGGEQRPATIISEPDRNVRYARLAGDFAASVKAGEESVAQVSGVREQAILTQAIRSELKTQGVLGHQEVTMTALSPVWLDSRSRYLRDMYRPGMVMEQWNPETRSHDRYVIDRVTAQSHSLTLRDAQGETQVVRISSLDSSWSLFRPEKMPVADGERLRVTGKIPGLRVSGGDRLQVASVSEDAMTVVVPGRAEPASLPVADSPFTALKLENGWVETPGHSVSDSAKVFAAVTQMAMDNATLNGLARSGRDVRLYSSLDETRTAEKLARHPSFTVVSEQIKAHAGETSLETSISLQKAGLHTPAQQAIHLALPVLESKKLAFSMVDLLTEAKSFAAEGTGFTELGGEINAQIKRGDLLYVDVAKGYGTGLLVSRASYEAEKSILRHILEGKEAVTPLMERVPGELMEKLTSGQRAATRMILETSDRFTVVQGYAGVGKTTQFRAVMSAVNMLPESMRPRVVGLGPTHRAVGEMRSAGVDAQTLASFLHDTQLQQRSGETPDFSNTLFLLDESSMVGNTDMARAYALIAAGGGRAVASGDTDQLQAIAPGQPFRLQQTRSAADVAIMKEIVRQTPELREAVYNLINRDVERALSGLERVKPSQVPRLEGAWAPEHSVMEFSHSQEAKLAEAQQKAMLKGEAFPDVPMTLYEAIVRDYTGRTPEAREQTLIVTHLNEDRRVLNSMIHDAREKAGELGKEQVMVPVLNTANIRDGELRRLSTWETHRDALVLVDNVYHRIAGISKDDGLITLEDAEGNTRLISPREAVAEGVTLYTPDTIRVGTGDRMRFTKSDRERGYVANSVWTVTAVSGDSVTLSDGQQTRVIRPGQERAEQHIDLAYAITAHGAQGASETFAIALEGTEGNRKQMAGFESAYVALSRMKQHVQVYTDNRQGWTDAINNAVQKGTAHDVFEPKPDREVMNAERLFSTARELRDVAAGRAVLRQAGLAGGDSPARFIAPGRKYPQPYVALPAFDRNGKSAGIWLNPLTTDDGNGLRGFSGEGRVKGSGDAQFVALQGSRNGESLLADNMQEGVRIARDNPDSGVVVRIAGEGRPWNPGAITGGRVWGDIPDNSVQPGAGNGEPVTAEVLAQRQAEEAIRRETERRADEIVRKMAENKPDLPDGKTEQAVREIAGQERDRAAITEREAALPESVLRESQREREAVREVARENLLQERLQQMERDMVRDLQKEKTLGGD

Experiments:
Escherichia coli [1] = test: Selectivity ratio, ratio of EC50 for Escherichia coli JS10 to ratio of EC50 for inhibition of conjugate DNA transfer between Escherichia coli JS10 and Escherichia coli JS4; type: functional
Procedure, shortened: (§1)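 Each ratio divides one EC50 by another. The EC50s come from 100-min inhibitor exposures: separate donor and recipient survival assays, and a 1:9 donor:recipient liquid mating assay. Viable or transconjugant cells were counted on selective agar or by oxygen-quenched fluorescence in antibiotic medium.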

Escherichia coli [2] = test: Selectivity ratio, ratio of EC50 for Escherichia coli JS4 to ratio of EC50 for inhibition of conjugate DNA transfer between Escherichia coli JS10 and Escherichia coli JS4; type: functional; procedure, shortened: as §1
Escherichia coli [3] = test: Selectivity ratio, ratio of EC50 for inhibition of conjugate DNA transfer between Escherichia coli JS10 and Escherichia coli JS4 to EC50 for Escherichia coli JS10; type: functional; procedure, shortened: as §1
Escherichia coli [4] = test: Selectivity ratio, ratio of EC50 for Escherichia coli JS4 to EC50 for Escherichia coli JS10; type: functional; procedure, shortened: as §1
Escherichia coli [5] = test: Inhibition of conjugate DNA transfer between tetracycline-resistant F plasmid positive Escherichia coli JS10 to streptomycin-resistant F plasmid deficient Escherichia coli JS4; type: functional, organism-based
Procedure, shortened: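 F+ donor and F− recipient E. coli were mixed 1:9 in dilute liquid medium with increasing inhibitor concentrations for 100 min. Inhibitor was removed before transconjugants were selected with antibiotics. Transconjugants were counted as colonies on agar, or by oxygen-biosensor fluorescence in antibiotic medium. EC50 for DNA transfer was derived from the counts.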

[6] = test system: Type IV secretion-like conjugative transfer relaxase protein TraI (Escherichia coli (strain SMS-3-5 / SECEC)), B1LRJ1 [Y16F]; test: (§2) Inhibition of Escherichia coli F plasmid TraI relaxase Y16F mutant assessed as oriT ssDNA cleavage at 200 nM
Escherichia coli [7] = test: Cytotoxicity against tetracycline-resistant F plasmid positive Escherichia coli JS10; type: functional, organism-based
Procedure, shortened: (§3)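 Donor and recipient strains were kept separate and exposed to inhibitor for 100 min. Inhibitor was added at the start and removed before selection. Surviving cells were counted on antibiotic-selective agar plates, or in antibiotic-containing medium by an oxygen-quenched fluorophore gel assay in which fluorescence is proportional to live cells. EC50 was determined from cell counts.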

Escherichia coli [8] = test: Cytotoxicity against streptomycin-resistant F plasmid deficient Escherichia coli JS4; type: functional, organism-based; procedure, shortened: as §3
[9] = molecular target: T1, Type IV secretion-like conjugative transfer relaxase protein TraI (Escherichia coli (strain SMS-3-5 / SECEC), UniProt B1LRJ1, Y16F); test: Inhibition of Escherichia coli F plasmid TraI relaxase Y16F mutant assessed as oriT ssDNA cleavage by competitive inhibition assay
Procedure, shortened: (§4)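 Truncated F plasmid TraI (residues 1–300, Y16F) was expressed in E. coli at 30°C as an intein–chitin-binding-domain fusion, purified on chitin resin and released by DTT cleavage. Biotinylated oriT ssDNA was either fluorescein end-labelled or hybridised after the reaction to an end-labelled probe. Reactions ran at 37°C, were stopped with SDS/EDTA at 80°C, and were read on streptavidin-coated plates.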

[10] = test system: Type IV secretion-like conjugative transfer relaxase protein TraI (Escherichia coli (strain SMS-3-5 / SECEC)), B1LRJ1 [Y16F]; test: as §2; remark: listed apart in the source
[11] = molecular target: T1, Type IV secretion-like conjugative transfer relaxase protein TraI; test: Inhibition of Escherichia coli F plasmid TraI relaxase Y16F mutant assessed as oriT ssDNA cleavage by uncompetitive inhibition assay; procedure, shortened: as §4
[12] = substrate: O=P(O)(O)NP(=O)(O)O; test: Activity of Escherichia coli F plasmid TraI relaxase Y16F mutant assessed as oriT ssDNA cleavage; procedure, shortened: as §4

Row | Molecule | Ratio EC50 (Escherichia coli [1]) | Ratio EC50 (Escherichia coli [2]) | Ratio EC50 (Escherichia coli [3]) | Ratio EC50 (Escherichia coli [4]) | EC50 (Escherichia coli [5]) | Activity [6] | EC50 (Escherichia coli [7]) | EC50 (Escherichia coli [8]) | Ki [9] | Activity [10] | Ki [11] | Km [12] | Vmax [12]
1 | COP(=O)(OC)c1ccccc1P(=O)(OC)OC | 0.0048 | 7100 | 210 | 1500000 | 14 µM | inactive | 0.068 µM | – | – | – | – | – | –
2 | O=P(O)(O)C(Cl)(Cl)P(=O)(O)O [CLODRONIC ACID] | 78 | 26000 | 0.013 | 330 | 0.11 µM | inactive | 9 µM | 3000 µM | 0.003 µM | Active | – | – | –
3 | CC1(C)S[C@@H]2[C@H](NC(=O)[C@H](N)c3ccccc3)C(=O)N2[C@H]1C(=O)O | – | – | – | – | – | inactive | – | – | – | – | – | – | –
4 | NCCCCCC(O)(P(=O)(O)O)P(=O)(O)O | – | – | – | – | – | inactive | – | – | – | inactive | – | – | –
5 | O=P(O)(O)CNCP(=O)(O)O [IMINOBIS(METHYLPHOSPHONIC ACID)] | 0.028 | 9000 | 36 | 330000 | 0.58 µM | inactive | 0.016 µM | 5000 µM | – | – | – | – | –
6 | O=C(O)CN(CP(=O)(O)O)CP(=O)(O)O | – | – | – | – | – | inactive | – | – | – | – | – | – | –
7 | O=P(O)(O)CP(=O)(O)O [MEDRONIC ACID] | 1.5 | 20 | 0.68 | 1700 | 0.35 µM | inactive | 0.51 µM | 870 µM | 0.003 µM | – | – | – | –
8 | O=P(O)(O)NP(=O)(O)O [IMIDODIPHOSPHATE] | 0.014 | 20 | – | 1400 | 10 µM | inactive | 0.43 µM | 620 µM | 0.002 µM | – | 0.0027 µM | – | –
9 | O=P(O)(O)CCCCP(=O)(O)O | – | – | – | – | – | inactive | – | – | – | – | – | – | –
10 | NCCC(O)(P(=O)(O)O)P(=O)(O)O [PAMIDRONIC ACID] | – | – | – | – | > 10000 µM | inactive | > 10000 µM | > 10000 µM | – | inactive | – | – | –
11 | CC(O)(P(=O)(O)O)P(=O)(O)O [ETIDRONIC ACID] | 30 | 1100 | 0.034 | 38 | 0.33 µM | inactive | 10 µM | 370 µM | 0.003 µM | Active | – | – | –
12 | O=P(O)(O)CN(CP(=O)(O)O)CP(=O)(O)O | – | – | – | – | – | inactive | – | – | – | – | – | – | –
13 | B1 | – | – | – | – | – | – | – | – | – | – | – | 0.294 µM | 0.51 nM/s
